Consider 14 compounds from publication PMC11617404 (iScience, 2024).

Data set [1] concerns primary mouse hepatocytes. The data set can be described thus: Hypoxia induction assay. It counts as cell-based. The following applies: 1 mM overnight, 1 h starvation. An outline of the steps: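 Transfected primary mouse hepatocytes received 1 mM DMOG 24 h before and during the assay, with DMSO as blank. After 1 h glucose starvation they were given 20 mM glucose (35 min), a further 20 mM glucose (10 min), then 100 mM 2-DG (10 min), with the 488/405 nm ratio recorded.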

Data set [2] has as its system HepG2 cells. The data set can be described thus: Hypoxia induction assay. It counts as cell-based, human. The following applies: 1 mM overnight, 1 h starvation. An outline of the steps:
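Transfected HepG2 cells received 1 mM DMOG 24 h before the assay, kept throughout, with DMSO as blank. After 1 h glucose starvation, cells were imaged for 30 min after 10 mM glucose, following the 488/405 nm ratio. n ≥ 5, 50 cells per replicate.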

Data set [3] has as its target T1, HYlight (Bacillus subtilis, UniProt O32253). The experiment in a line: Metal binding assay on purified HYlight. The following applies: 150 mM NaCl or KCl, 0.1 mM EDTA.
The target in data set [4] is T1, HYlight. The data set can be described thus: Titration of purified recombinant HYlight, excitation ratio F500/F400. It counts as binding. The following applies: for average fluorescence ratio: 1 μM FBP, Figure 6D; for maximum ratiometric value (fluorescence ratio): Figure 6A; for fluorescence ratio (maximum): Figure 7A; for maximum fluorescence ratio: purified HYlight, titration from low μM to mM range, Figure 5C. An outline of the steps:
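Purified sensor (200 nM) was scanned at excitation 350–520 nm, emission 560 nm, 25°C, with ratio F500/F400. For ionic strength, protein in TBS (0 mM NaCl, 50 mM Tris-HCl pH 7.6) was titrated with FBP and NaCl 0–150 mM. The buffer series compared 25 mM MES/CHES/HEPES, PBS and Britton-Robinson pH 8, pH-adjusted with NaOH; n = 3.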

Data set [5] has as its system HepG2 cells. The data set can be described thus: FBP added to the media of non-permeabilized HepG2 cells expressing HYlight. The settings on record: intact HepG2 cells, increasing FBP in the media, no saponin. It counts as cell-based, human.
A short description of data set [6]: FBP quantification with HYlight in primary mouse hepatocytes. It counts as cell-based. A digest of the protocol:
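Hepatocytes were transfected with HYlight plasmid 2 h after seeding; medium was replaced 12 h later. Cells were glucose-starved 1 h in glucose-free Seahorse XF DMEM (pH 7.4, 2 mM glutamine), then given 10 mM glucose. Confocal 488/405 ratios were normalized to post-2-DG values and read against an in vitro FBP curve (ΔR/R10) mimicking ionic strength and metabolic competition. n = 3, ≥50 cells each.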

Another data set deals with PFK-1. The following applies: PFK-1 toward FBP; ref BRENDA:EC2.7.1.11; Zheng and Kemp[47]; cited from earlier work.
A further data set relates to aldolase. The following applies: cited from earlier work.
A further data set relates to FBPase-1. The settings on record: FBPase-1 for FBP, gluconeogenic conditions; cited from earlier work.
The target in data set [7] is T1, HYlight. The data set can be described thus: Dihydroxyacetone phosphate competition assay on purified HYlight. It counts as binding. The settings on record: purified HYlight in the presence of 100 μM FBP, Figure 5D. A digest of the protocol:
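Protein was IPTG-induced (0.5 mM, overnight, 30°C), purified by Ni2+ affinity and size exclusion, and used at 200 nM. DHAP was titrated with or without 100 μM FBP, and with or without cytosolic ionic strength (140 mM K+, 12 mM Na+) plus a metabolic mix. Excitation was scanned 350–520 nm with emission at 560 nm, 25°C. Ratio R = F500/F400, ΔR/R0 = (Rt−Rt=0)/Rt=0; n = 3.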

In data set [8] the target is T1, HYlight. The experiment in a line: Titration of purified HYlight with oligomycin or 2-DG. The class given is binding. The following applies: increasing concentrations, Figure S1E.
Data set [9] relates to HepG2 cells. The experiment in a line: ECAR and OCR during glycolytic stress test. The settings on record: 1 h glucose starvation, 10 mM glucose, 10 μM oligomycin, 100 mM 2-DG. It counts as cell-based, human. A digest of the protocol: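 HepG2 cells in Seahorse plates were transfected the next day with the sensor or its null variant. At 24 h they were glucose-starved for 1 h in XF DMEM (pH 7.4, 2 mM glutamine, no glucose, no phenol red) in a CO2-depleted incubator, and the medium was renewed. Additions: 10 mM glucose, 10 μM oligomycin, then 100 mM 2-DG in two 50 mM steps. OCR (pmol O2/min) was normalized to cell number by BCA protein assay; n = 3.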

Data set [10] has as its system primary mouse hepatocytes. The experiment in a line: Glucose titration, HYlight confocal imaging in primary mouse hepatocytes. It counts as cell-based. The settings on record: 1 h glucose starvation, glucose 0–40 mM added every 10 min. An outline of the steps:
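Hepatocytes were isolated by two-step collagenase perfusion via the vena cava and cultured in William's medium with 10% FBS and 10 mM HEPES. They were transfected 2 h after seeding, with medium changed at 12 h. After 1 h starvation in glucose-free XF DMEM pH 7.4, cells were imaged 10 min, given glucose in steps every 10 min to 40 mM, then 100 mM 2-DG. The 488/405 nm ratio was recorded; n = 3, ≥50 cells each.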

For data set [11], the system named is HepG2, HLE, and Huh6 cells. The experiment in a line: Glucose titration, HYlight confocal imaging in hepatoma cell lines. It counts as cell-based, human. A digest of the protocol:
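Hepatoma lines expressing codon-optimized cytosolic sensor (Lipofectamine, medium changed at 24 h) were glucose-starved for 1 h in XF DMEM pH 7.4 without glucose. They were imaged 10 min, then given increasing glucose every 10 min up to 40 mM, then 50 mM 2-DG. The 488/405 nm confocal ratio was min-max normalized, and the Hill coefficient was taken from ratio versus glucose; n = 3, ≥50 cells each.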

The next data set has as its system HLE cells. The experiment in a line: Glycolytic stress test, HYlight confocal imaging in HLE cells. The class given is cell-based, human. The settings on record: after the addition of 10 mM glucose. A digest of the protocol: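 Transfected HLE cells were glucose-starved for 1 h in XF DMEM pH 7.4 (2 mM glutamine, no glucose) and imaged 10 min. They then received 10 mM glucose for 30 min, 2.5 μM oligomycin for 30 min and 50 mM 2-DG for 30 min. The 488/405 nm ratio was followed over time and min-max normalized.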

Data set [12] deals with HepG2 cells. The data set can be described thus: Gluconeogenesis induction with FBP1 or PFK inhibition, HYlight imaging. It counts as cell-based, human. An outline of the steps: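 HepG2 cells were kept in DMEM Glutamax with 25 mM lactate and 0.65 mM pyruvate. After transfection, 50 μM dexamethasone and 100 nM glucagon were added; normal medium served as comparison. The PFK inhibitor (20 μM) was given 24 h before the assay, and the FBP1 inhibitor (20 μM) acutely. After 1 h glucose starvation, cells were imaged with dexamethasone and glucagon (60 min each), FBP1 inhibitor (30 min), then 15 mM glucose (25 min). Read-out was 488/405 nm ratio; n ≥ 3, 50 cells each.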

The target in data set [13] is T1, HYlight. The following applies: cited from earlier work.
Data set [14] has as its target T1, HYlight. The data set can be described thus: Phosphate titration assay on purified HYlight. The class given is binding. An outline of the steps:
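Purified sensor (200 nM) or null variant was tested in SEC buffer pH 8 with TBS or PBS. Separately, 200 mM Sorensen's phosphate pH 8 was titrated from the nM to mM range into sensor in 50 mM Tris pH 8, with or without 100 μM FBP, keeping conductivity constant. Excitation was scanned 350–520 nm, emission 560 nm, 25°C; read-out was the F500/F400 ratio change; n = 3.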

T1 sequence (O32253 96-340, other chains not shown): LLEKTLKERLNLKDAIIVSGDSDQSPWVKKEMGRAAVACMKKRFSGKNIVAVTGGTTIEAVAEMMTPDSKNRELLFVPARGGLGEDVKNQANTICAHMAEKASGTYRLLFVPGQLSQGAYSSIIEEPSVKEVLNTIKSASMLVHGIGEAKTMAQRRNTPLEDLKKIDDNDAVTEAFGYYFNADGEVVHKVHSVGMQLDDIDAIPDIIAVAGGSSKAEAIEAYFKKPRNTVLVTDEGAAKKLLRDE

In the case of `COC(=O)CNC(=O)C(=O)OC` [DMOG, dimethyloxalylglycine], the “basal fluorescence (HYlight ratio)” value (in [1]; with HepG2 cells [2]) was “significant increase in basal fluorescence” in each case. Moreover, the “response to glucose (HYlight ratio)” value (in data set [1]; in the data set on HepG2 cells [2]) was “diminished or absent response to glucose” in each case.

Take `O=C(O)CN(CCN(CC(=O)O)CC(=O)O)CC(=O)O` [EDTA, ethylenediaminetetraacetic acid]: the “effect on response and apparent KD value of HYlight for FBP” value (from here on “effect on response and apparent KD value”) at HYlight [3] is “did not alter the response or the apparent KD value”.

Consider `O=C(COP(=O)(O)O)[C@@H](O)[C@H](O)[C@H](O)COP(=O)(O)O` [FBP, fructose 1,6-bisphosphate], for which the average fluorescence ratio was determined as 1.87 on HYlight [4] (TBS with 0 mM NaCl) and 0.94 at HYlight [4] (TBS with 150 mM NaCl). Also, the entries for the “maximum ratiometric value (fluorescence ratio)” value at HYlight [4] (Britton-Robinson phosphate buffer), on HYlight [4] (MES-CHES-HEPES buffer) and on HYlight [4] (PBS) were 1, approximately 3 and 2, respectively. Besides, the “fluorescence ratio (maximum)” value is 3.5 at HYlight [4] (CIS (140 mM KCl and 12 mM NaCl)); 3.5 on HYlight [4] (CIS + metabolic mix solution); 2 on HYlight [4] (working buffer, 125 mM NaCl). Moreover, the maximum fluorescence ratio at HYlight [4] worked out at 2. Also, the “entry of FBP from the media into cells (HYlight ratio unchanged)” value in the data set with HepG2 cells [5] is “could not cross the membrane”. Also, the “FBP concentration in primary mouse hepatocytes (HYlight)” value in [6] (after 10 mM glucose) is 21 µM; in [6] (before glucose addition) it was 15 µM. The turnover rate in the data set on PFK-1 is 111 s⁻¹. For the same compound, the figures for the specificity constant with aldolase (aldolase for FBP) and in the data set with FBPase-1 were 4.7 mM⁻^1s⁻^1 and 23 mM⁻^1s⁻^1, respectively.

`[Na+]` [Na^+]: the “effect on response and apparent KD value” value at HYlight [3] is reported as “did not alter the response or the apparent KD value”.

As to `O=C(CO)COP(=O)(O)O` [DHAP, dihydroxyacetone phosphate], the maximum fluorescence ratio on HYlight [4] stood at 0.75. Also, the “DHAP concentration at which significant competition was observed” value on HYlight [7] is recorded as “above 2.5 mM”.

As for `O=CC[C@@H](O)[C@H](O)[C@H](O)CO` [2-DG, 2-deoxy-D-glucose], the “direct effect on ratiometric response of purified HYlight” value at HYlight [8] was “do not directly interact with HYlight”. Besides, the “change of oxygen consumption rate (OCR)” value with HepG2 cells [9] is given as “increase in the OCR”.

For `OC[C@H]1OC(O)[C@H](O)[C@@H](O)[C@@H]1O` (stereo partly shown) [glucose], the “glucose concentration after which HYlight changes were detected” value in data set [10] is given as 20 mM. Moreover, the “glucose concentration needed for HYlight changes” value in data set [11] (1 h glucose starvation, glucose 0–40 mM added every 10 min) came to 5 mM. Further, in [11] (HLE, HepG2, Huh6 cell lines and primary mouse hepatocytes, Figure 1C), the “hill coefficient of HYlight ratio against glucose concentration” value is “approximately 1”. In addition, the “time to maximum HYlight response” value in the data set with HLE cells amounted to 30 min. Also, the “change of oxygen consumption rate (OCR)” value in the data set with HepG2 cells [9] was “decrease in oxygen consumption”.

Consider `O=CC(O)COP(=O)(O)O` (stereo not shown) [glyceraldehyde 3-phosphate], for which, in the data set on aldolase (aldolase toward glyceraldehyde 3-phosphate, ref BRENDA:EC4.1.2.13, Plater et al.[48]), the turnover rate is 8.2 s⁻¹.

In the case of `O=S(=O)(Nc1nc2cc(Cl)ccc2o1)c1cc(Cl)ccc1Cl` [5-chloro-2-(N-(2,5-dichlorobenzenesulfonamide))-benzoxazole], the “FBP level (HYlight ratio) after glucose addition” value with HepG2 cells [12] (20 μM inhibitor, gluconeogenic medium, 15 mM glucose) was “increase of FBP to levels comparable to those seen with standard media”.

For `O=C(/C=C/c1cccnc1)c1ccncc1` [3PO, (2E)-3-(3-Pyridinyl)-1-(4-pyridinyl)-2-propen-1-one], the “decrease in FBP levels after glucose addition” value in the data set with HepG2 cells [12] (20 μM, 24 h treatment, gluconeogenic media) is listed as “not observed”. Moreover, in the data set with HepG2 cells [12] (20 μM, 24 h treatment, normal media), the “FBP levels (HYlight ratio) after glucose addition” value was “significant decrease in the FBP levels”.

As to `O=P(O)(O)OC[C@H]1O[C@@](CO)(OP(=O)(O)O)[C@@H](O)[C@@H]1O` [fructose 2,6-bisphosphate], the “binding to HYlight” value on HYlight [13] is “can also bind”.

In the case of `[K+]` [K^+], the “effect on response and apparent KD value” value at HYlight [3] was “did not alter the response or the apparent KD value”.

Consider phosphate, for which the “effect of phosphate titration on 500/400 fluorescence ratio” value on HYlight [14] (in the absence of FBP) was “increase in the 500/400 fluorescence ratio”. Also, the “effect of phosphate titration on fluorescence response” value at HYlight [14] (in the presence of 100 μM FBP) is reported as “decrease in fluorescence response”.

On to `CC[C@H]1/C=C/C=C/C[C@@H](C)[C@H](O)[C@@](C)(O)C(=O)[C@@H](C)[C@H](O)[C@@H](C)C(=O)[C@@H](C)[C@H](O)[C@@H](C)/C=C/C(=O)O[C@@H]2[C@H](C)[C@H](CC1)O[C@]1(CC[C@H](C)[C@H](C[C@@H](C)O)O1)[C@H]2C` [oligomycin, Oligomycin A], for which, at HYlight [8], the “direct effect on ratiometric response of purified HYlight” value was “do not directly interact with HYlight”. Also, the “change of oxygen consumption rate (OCR)” value in the data set with HepG2 cells [9] is listed as “decrease in oxygen consumption”.
